# From PubChem BioAssay
# bCat nuc transl = modulators of beta-catenin nuclear translocation; HeLa beta-catenin nuclear translocation, immunofluorescence imaging; nuclear translocation activity, % at 5 µM; 0.3% of 190,000 active; AID 1665;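 active = nuclear translocation activity above 50% at 5 µM, with a well cell count of 50 or more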;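 also: per-cell ratio of nuclear to cytoplasmic median beta-catenin stain intensity; plate controls were DMSO negative control for no effect and GSK-3 inhibitor IX positive control for full effect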
#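 Technique: fluorescence imaging of beta-catenin antibody stain plus DAPI / Material: human HeLa cell line / Incubation: compound treatment 24 h, 37°C, 5% CO2 / Read-out basis: % activation of per-cell nuclear versus cytoplasmic median beta-catenin signal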
# Autophagy mod = alters autophagy in cells. MEF GFP-LC3 puncta imaging; test concentration mostly 10 µM. calls only at 10 µM (by protocol). 0.98% of 190,000 active. AID 463193;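 active = percentage of spot-positive cells more than 3 SD above its plate mean, without a fluorescence outlier flag or 80% toxicity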;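 also: spot-positive cell cutoff set from DMSO-treated cells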
# ABCB1 inh = blocks JC-1 efflux by human ABCB1 transporter; CCRF-Adr cells, flow cytometry; inhibition, % at 6.6 µM; AID 1326; P08183; 0.067% of 190,000 active; in the data active = inhibition above about 40%;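 also: 0% = vehicle and 100% = reference inhibitor; higher value means more JC-1 retained so stronger ABCB1 efflux block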
# MT stabilizer = microtubule stabilization, imaging screen; 0.83% of 200,000 active; AID 2205; HeLa tubulin immunostaining HCS, 24 h; share of cells brighter than vehicle mean+2SD; % tubulin-high responders, % at 10 µM;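 active = plate Z-score above 3 for both tubulin-high and condensed-nucleus cell shares, with cell loss under 80%, at 10 µM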;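 also: anti alpha tubulin signal scored within the nucleus-defined area of each cell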
# ABCG2 inh = inhibitors of human ABCG2 transporter, ABCB1 counter-screen; 0.1% of 190,000 active; AID 1325; inhibition, % at 6.6 µM; Q9UNQ0; IgMXP3 cells, JC-1 efflux, flow cytometry;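 active = inhibition above 80%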;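 also: 0% = DMSO and 100% = nicardipine control wells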
# Target sequence (Q9UNQ0 whole entry, looked up): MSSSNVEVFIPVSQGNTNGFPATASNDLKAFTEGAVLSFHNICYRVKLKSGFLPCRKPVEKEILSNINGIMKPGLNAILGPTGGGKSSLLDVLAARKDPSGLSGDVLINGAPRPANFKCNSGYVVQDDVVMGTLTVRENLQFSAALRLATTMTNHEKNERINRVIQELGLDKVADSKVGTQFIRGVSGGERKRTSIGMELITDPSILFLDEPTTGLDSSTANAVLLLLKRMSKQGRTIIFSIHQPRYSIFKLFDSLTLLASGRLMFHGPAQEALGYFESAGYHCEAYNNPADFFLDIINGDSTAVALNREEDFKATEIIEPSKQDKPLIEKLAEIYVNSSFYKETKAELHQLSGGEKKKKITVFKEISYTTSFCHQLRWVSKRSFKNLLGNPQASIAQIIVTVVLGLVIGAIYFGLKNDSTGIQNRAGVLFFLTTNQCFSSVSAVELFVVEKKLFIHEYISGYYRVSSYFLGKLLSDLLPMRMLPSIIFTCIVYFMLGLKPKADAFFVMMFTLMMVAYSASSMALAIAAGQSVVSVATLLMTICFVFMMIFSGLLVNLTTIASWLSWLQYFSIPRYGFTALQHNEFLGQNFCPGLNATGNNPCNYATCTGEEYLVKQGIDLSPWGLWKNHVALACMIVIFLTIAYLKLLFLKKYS
#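 Test system: IgMXP3 (ABCG2) plus far-red-tagged CCRF-Adr (ABCB1) cells / Amount: 3 million cells/mL in well / Reagent: JC-1 transporter substrate / Timing: 10 min compound exposure, 25 °C / Signal: flow cytometry, 530 nm JC-1 signal / Read-out: percent efflux inhibition, scaled nicardipine 100% to DMSO 0% / Benchmarks: nicardipine as high control, DMSO as low control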
# Arbovirus inh = blocks arbovirus infection; arbovirus infection cell-based antiviral screen; inhibition, % at 10 µM; 0.37% of 200,000 active; AID 1251; in the data active = inhibition above about 30%
# Starred values were filed as active, the others as inactive; i = inactive; nt = no result given; + = active, no number. Compounds with a hit are over-represented: about 2.1% of the library has one in this group of screens.
SMILES,bCat nuc transl,Autophagy mod,ABCB1 inh,MT stabilizer,ABCG2 inh,Arbovirus inh
CC(Oc1ccc(Cl)cc1Cl)C(=O)Nc1ccc(N2CCN(C)CC2)cc1 (stereo not given),nt,+,12,2,4,8
CCOC(=O)C1=C(C)Nc2nc(C)nn2C1c1cc(OC)ccc1OC (stereo not given),6,i,0,5,5,2
O=C(Cc1csc(Nc2nc(=S)[nH]c3ccccc23)n1)N1CCN(c2cccc(C(F)(F)F)c2)CC1,-2,+,-3,7,-1,-16
Cc1ccccc1N1C(=O)C2ON(c3ccccc3)C(c3ccco3)C2C1=O (stereo not given),-2,nt,nt,nt,nt,nt
CCOc1cccc2cc(-c3nnc(NCc4ccco4)s3)c(=O)oc12,-1,i,nt,2,nt,-5
O=C(NC(=S)Nc1cc(-c2nc3ccccc3[nH]2)ccc1Cl)c1ccc2c(c1)OCO2,5,i,0,14*,-1,-31
CCOc1ccc(NS(=O)(=O)c2ccc(NC(=S)NC(=O)CC(C)C)cc2)cc1,-3,i,4,3,23,-32
CN(Cc1cn(-c2ccccc2)nc1-c1ccc2c(c1)OCO2)Cc1nccn1C,0,+,1,2,1,-5
O=C(CSc1ncccn1)N1CCCc2ccccc21,0,i,0,2,10,1
CC(=O)C1=C(c2ccccc2)OC(N)=C(C#N)C1c1ccccc1F (stereo not given),2,i,0,2,2,6
CC(=O)O[C@H]1C(=O)[C@@]2(C)[C@H]([C@H](OC(=O)c3ccccc3)[C@]3(O)C[C@H](OC(=O)[C@H](O)C(NC(=O)c4ccccc4)c4ccccc4)C(C)=C1C3(C)C)[C@]1(OC(C)=O)CO[C@@H]1C[C@@H]2O (stereo not given in full),69*,nt,nt,nt,nt,nt
CCC(C)c1ccc(NC(=O)C2CC2)cc1 (stereo not given),nt,i,0,3,2,-4
CCn1ncc(C2=NOC(C(=O)NCc3ccc(OC)cc3)C2)c1C (stereo not given),147*,i,0,18*,0,-26
CCn1c(SCC(=O)NC(C)C)nnc1-c1cccs1,-2,+,0,1,0,5
CCCCCc1ccc(-c2ccc(/C=C/C(N)=O)cc2)nc1,1,i,0,5,6,0
CCn1c2ccccc2c2cc(/C=N/NC(=O)c3ccc(O)cc3)ccc21,52*,i,-2,17*,-8,-36
Cc1ccc(C(=O)NC(C)c2ccccc2)o1 (stereo not given),1,i,0,3,5,-2
Cc1cccnc1NC(=O)c1ccc(S(=O)(=O)N2CC(C)OC(C)C2)cc1 (stereo not given),-4,i,1,6,2,5
CCOc1ccc(/C=N/OCC(=O)Nc2ccc(OCc3ccccc3)cc2)cc1OC,-2,i,0,2,8,-14
Cc1ccccc1-c1nc2sc(-c3ccccc3)cc2c(=O)o1,nt,i,0,3,2,15
O=C(/C=C/c1ccco1)Nc1ccccc1C(=O)O,1,i,0,3,9,26
COc1ccccc1C(C)NCC(=O)Nc1ccccc1C(F)(F)F (stereo not given),0,i,1,3,6,-2
S=C(Nc1ccccc1)Nc1ccc(Cl)cn1,-3,i,0,4,7,-7
CCc1nnc(NC(=O)CCN(c2cc(C)cc(C)c2)S(=O)(=O)c2ccc(Cl)cc2)s1,0,i,1,19*,22,-16
O=c1c2cnn(-c3ccccc3)c2nc(-c2ccco2)n1-c1ccccc1,nt,i,2,3,8,-1
COc1cc(SC#N)ccc1N=Cc1c(C)[nH]n(-c2ccc(C)c(C)c2)c1=O,-3,i,-1,3,-6,-31
CCOC(=O)C(C)Oc1cccc2c(=O)n(CC(=O)NCc3ccco3)ccc12 (stereo not given),73*,nt,0,10,0,-14
O=c1[nH]c(-c2cccnc2)nc2sc(-c3ccccc3)cc12,120*,i,1,20*,5,-14
O=C(CCc1ccccc1)Nc1ccc(Cl)cn1,140*,i,1,36*,28,-4
Nc1[nH]n2c(=O)c3c(nc2c1N=Nc1ccc(Cl)cc1)CCCC3,4,i,-1,21*,-2,-23
